Key:
SK-OV-3 = assay: Cytotoxicity against human SKOV3 cells assessed as decrease in cell viability after 72 hrs by MTS assay; format: functional, cell-based; conditions: SK-OV-3, 72 h
Outline: (§1)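 Cell proliferation assay using the MTS reagent. Compounds were tested as a dilution series, and EC50 values were derived from the concentration–response data.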

HCT-116 = assay: Cytotoxicity against human HCT116 cells assessed as decrease in cell viability after 72 hrs by MTS assay; format: functional, cell-based; conditions: HCT-116, 72 h; outline: as §1
HepG2 = assay: Cytotoxicity against human HepG2 cells assessed as decrease in cell viability after 72 hrs by MTS assay; format: functional, cell-based; conditions: HepG2, 72 h; outline: as §1
MES-SA = assay: Cytotoxicity against human MESSA cells assessed as decrease in cell viability after 72 hrs by MTS assay; format: functional, cell-based; outline: as §1
MES-SA/Dx5 = assay: Cytotoxicity against human MES-SA/Dx5 cells assessed as decrease in cell viability after 72 hrs by MTS assay; format: functional, cell-based; conditions: MES-SA/Dx5, 72 h; outline: as §1
786-0 = assay: Cytotoxicity against human 786-O cells assessed as decrease in cell viability after 72 hrs by MTS assay; format: functional, cell-based; conditions: 786-0, 72 h; outline: as §1
MCF7 = assay: Cytotoxicity against human MCF7 cells assessed as decrease in cell viability after 72 hrs by MTS assay; format: functional, cell-based; conditions: MCF7, 72 h; outline: as §1
BXPC-3 = assay: Cytotoxicity against human BxPC3 cells assessed as decrease in cell viability after 72 hrs by MTS assay; format: functional, cell-based; conditions: BXPC-3, 72 h; outline: as §1
U-87 MG = assay: Cytotoxicity against human U87MG cells assessed as decrease in cell viability after 72 hrs by MTS assay; format: functional, cell-based, U-87MG ATCC; outline: as §1
NCI-H1975 = assay: Cytotoxicity against human NCI-H1975 cells assessed as decrease in cell viability after 72 hrs by MTS assay; format: functional, cell-based; conditions: NCI-H1975, 72 h; outline: as §1
HUVEC = assay: Cytotoxicity against human HUVEC cells assessed as decrease in cell viability after 72 hrs by MTS assay; format: cell-based; outline: as §1
CCRF S-180 = assay: Cytotoxicity against mouse S180 cells assessed as decrease in cell viability after 72 hrs by MTS assay; format: functional, cell-based; conditions: CCRF S-180, 72 h; outline: as §1
Cardiac muscle cell [1] = assay: Toxicity in human inducible pluripotent stem cell derived cardiomyocytes assessed as change in beating amplitude at 0.32 nM after 8 mins; format: cell-based; conditions: 0.00032 µM
Outline: (§2)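 Human iPSC-derived cardiomyocytes (Cor.4U) were grown to stable beating cultures and monitored by impedance in real time with 20 s recordings. Compounds were given as a dilution series from 0.32 nM to 5 μM, dosed twice 24 h apart, with monitoring over 48 h. Beating amplitude was taken from each negative peak to the following positive peak and reported as % change.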

Cardiac muscle cell [2] = assay: Toxicity in human inducible pluripotent stem cell derived cardiomyocytes assessed as change in beating amplitude at 0.32 nM after 33 mins; format: cell-based; conditions: 0.55 h, 0.00032 µM; outline: as §2
Cardiac muscle cell [3] = assay: Toxicity in human inducible pluripotent stem cell derived cardiomyocytes assessed as change in beating amplitude at 0.32 nM after 66 mins; format: cell-based; conditions: 1.1 h, 0.00032 µM; outline: as §2
Cardiac muscle cell [4] = assay: Toxicity in human inducible pluripotent stem cell derived cardiomyocytes assessed as change in beating amplitude at 0.32 nM after 4 hrs; format: cell-based; conditions: 0.00032 µM; outline: as §2
Cardiac muscle cell [5] = assay: Toxicity in human inducible pluripotent stem cell derived cardiomyocytes assessed as change in beating amplitude at 0.32 nM after 12 hrs; format: cell-based; conditions: 0.00032 µM; outline: as §2
Cardiac muscle cell [6] = assay: Toxicity in human inducible pluripotent stem cell derived cardiomyocytes assessed as change in beating amplitude at 0.32 nM after 24 hrs; format: cell-based; conditions: 0.00032 µM; outline: as §2
Cardiac muscle cell [7] = assay: Toxicity in human inducible pluripotent stem cell derived cardiomyocytes assessed as change in beating amplitude at 0.32 nM after 36 hrs; format: cell-based; conditions: 0.00032 µM; outline: as §2
Cardiac muscle cell [8] = assay: Toxicity in human inducible pluripotent stem cell derived cardiomyocytes assessed as change in beating amplitude at 0.32 nM after 48 hrs; format: cell-based; conditions: 0.00032 µM; outline: as §2
Cardiac muscle cell [9] = assay: Toxicity in human inducible pluripotent stem cell derived cardiomyocytes assessed as change in beating amplitude at 1.6 nM after 33 mins; format: cell-based; conditions: 0.55 h, 0.0016 µM; outline: as §2
Cardiac muscle cell [10] = assay: Toxicity in human inducible pluripotent stem cell derived cardiomyocytes assessed as change in beating amplitude at 1.6 nM after 66 mins; format: cell-based; conditions: 1.1 h, 0.0016 µM; outline: as §2
Cardiac muscle cell [11] = assay: Toxicity in human inducible pluripotent stem cell derived cardiomyocytes assessed as change in beating amplitude at 1.6 nM after 4 hrs; format: cell-based; conditions: 0.0016 µM; outline: as §2
Cardiac muscle cell [12] = assay: Toxicity in human inducible pluripotent stem cell derived cardiomyocytes assessed as change in beating amplitude at 1.6 nM after 12 hrs; format: cell-based; conditions: 0.0016 µM; outline: as §2
Cardiac muscle cell [13] = assay: Toxicity in human inducible pluripotent stem cell derived cardiomyocytes assessed as change in beating amplitude at 1.6 nM after 24 hrs; format: cell-based; conditions: 0.0016 µM; outline: as §2
Cardiac muscle cell [14] = assay: Toxicity in human inducible pluripotent stem cell derived cardiomyocytes assessed as change in beating amplitude at 1.6 nM after 36 hrs; format: cell-based; conditions: 0.0016 µM; outline: as §2
Cardiac muscle cell [15] = assay: Toxicity in human inducible pluripotent stem cell derived cardiomyocytes assessed as change in beating amplitude at 1.6 nM after 48 hrs; format: cell-based; conditions: 0.0016 µM; outline: as §2
Cardiac muscle cell [16] = assay: Toxicity in human inducible pluripotent stem cell derived cardiomyocytes assessed as change in beating amplitude at 8 nM after 33 mins; format: cell-based; conditions: 0.55 h, 0.008 µM; outline: as §2
Cardiac muscle cell [17] = assay: Toxicity in human inducible pluripotent stem cell derived cardiomyocytes assessed as change in beating amplitude at 8 nM after 66 mins; format: cell-based; conditions: 1.1 h, 0.008 µM
Outline: (§3)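 Cor.4U hiPSC-derived cardiomyocytes grown to stable beating cultures, then monitored by impedance in RTCA Cardio plates with 20 s recordings. Compounds tested as a dilution series from 0.32 nM to 5 μM, dosed twice 24 h apart, followed over 48 h. Beating amplitude is taken from each negative peak to the next positive peak and reported as percent change.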

Cardiac muscle cell [18] = assay: Toxicity in human inducible pluripotent stem cell derived cardiomyocytes assessed as change in beating amplitude at 8 nM after 4 hrs; format: cell-based; conditions: 0.008 µM; outline: as §3
Cardiac muscle cell [19] = assay: Toxicity in human inducible pluripotent stem cell derived cardiomyocytes assessed as change in beating amplitude at 8 nM after 12 hrs; format: cell-based; conditions: 0.008 µM; outline: as §2
Cardiac muscle cell [20] = assay: Toxicity in human inducible pluripotent stem cell derived cardiomyocytes assessed as change in beating amplitude at 8 nM after 24 hrs; format: cell-based; conditions: 0.008 µM; outline: as §2
Cardiac muscle cell [21] = assay: Toxicity in human inducible pluripotent stem cell derived cardiomyocytes assessed as change in beating amplitude at 8 nM after 36 hrs; format: cell-based; conditions: 0.008 µM; outline: as §3
Cardiac muscle cell [22] = assay: Toxicity in human inducible pluripotent stem cell derived cardiomyocytes assessed as change in beating amplitude at 8 nM after 48 hrs; format: cell-based; conditions: 0.008 µM; outline: as §3
Cardiac muscle cell [23] = assay: Toxicity in human inducible pluripotent stem cell derived cardiomyocytes assessed as change in beating amplitude at 40 nM after 33 mins; format: cell-based; conditions: 0.55 h, 0.04 µM; outline: as §2
Cardiac muscle cell [24] = assay: Toxicity in human inducible pluripotent stem cell derived cardiomyocytes assessed as change in beating amplitude at 40 nM after 66 mins; format: cell-based; conditions: 1.1 h, 0.04 µM; outline: as §2
Cardiac muscle cell [25] = assay: Toxicity in human inducible pluripotent stem cell derived cardiomyocytes assessed as change in beating amplitude at 40 nM after 48 hrs; format: cell-based; conditions: 0.04 µM; outline: as §2
Cardiac muscle cell [26] = assay: Toxicity in human inducible pluripotent stem cell derived cardiomyocytes assessed as change in beating amplitude at 1.6 nM after 8 mins; format: cell-based; conditions: 0.0016 µM; outline: as §2
Cardiac muscle cell [27] = assay: Toxicity in human inducible pluripotent stem cell derived cardiomyocytes assessed as change in beating amplitude at 8 nM after 8 mins; format: cell-based; conditions: 0.008 µM; outline: as §3
Cardiac muscle cell [28] = assay: Toxicity in human inducible pluripotent stem cell derived cardiomyocytes assessed as change in beating amplitude at 40 nM after 8 mins; format: cell-based; conditions: 0.04 µM; outline: as §2
Cardiac muscle cell [29] = assay: Toxicity in human inducible pluripotent stem cell derived cardiomyocytes assessed as increase in beating amplitude at >40 nM; format: cell-based; outline: as §3

C[C@]12CC[C@H](O)C[C@H]1CC[C@@H]1[C@@H]2CC[C@]2(C)[C@@H](c3ccc(=O)oc3)CC[C@]12O [BUFALIN]
EC50 (SK-OV-3): 10 nM | EC50 (HCT-116): 11 nM | EC50 (HepG2): 35 nM | EC50 (MES-SA): 28 nM | EC50 (MES-SA/Dx5): 18 nM | EC50 (786-0): 7.5 nM | EC50 (MCF7): 42 nM | EC50 (BXPC-3): 11 nM | EC50 (U-87 MG): 14 nM | EC50 (NCI-H1975): 13 nM | EC50 (HUVEC): 12 nM | EC50 (CCRF S-180): > 20000 nM | Activity (Cardiac muscle cell [1]): -3% | Activity (Cardiac muscle cell [2]): -2% | Activity (Cardiac muscle cell [3]): -4.4% | Activity (Cardiac muscle cell [4]): 12% | Activity (Cardiac muscle cell [5]): 17% | Activity (Cardiac muscle cell [6]): 32% | Activity (Cardiac muscle cell [7]): 62% | Activity (Cardiac muscle cell [8]): 42% | Activity (Cardiac muscle cell [9]): -0.6% | Activity (Cardiac muscle cell [10]): -2.7% | Activity (Cardiac muscle cell [11]): 11% | Activity (Cardiac muscle cell [12]): 8.9% | Activity (Cardiac muscle cell [13]): 4.3% | Activity (Cardiac muscle cell [14]): -2.9% | Activity (Cardiac muscle cell [15]): -10% | Activity (Cardiac muscle cell [16]): 3.1% | Activity (Cardiac muscle cell [17]): 10% | Activity (Cardiac muscle cell [18]): 34% | Activity (Cardiac muscle cell [19]): 35% | Activity (Cardiac muscle cell [20]): -22% | Activity (Cardiac muscle cell [21]): 7.6% | Activity (Cardiac muscle cell [22]): -32% | Activity (Cardiac muscle cell [23]): 21% | Activity (Cardiac muscle cell [24]): -62% | Activity (Cardiac muscle cell [25]): -84.3% | Activity (Cardiac muscle cell [26]): 1.8% | Activity (Cardiac muscle cell [27]): 2.8% | Activity (Cardiac muscle cell [28]): 8.5% | Activity (Cardiac muscle cell [29]): Toxic
